Assay outcomes as filed in PubChem BioAssay.
Compounds with a hit are over-represented: about 6.6% of the library has one in this group of screens.
Jurkat tox 60K: cytotoxicity toward Jurkat T cells, primary screen, cytotoxicity control, cell-based, Jurkat E6.1, 60K MLSMR library | Jurkat E6.1 viability, ATP luminescence, 48 h | inhibition, % at 4 µM | 56,000 tested, 1.2% active;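 active = inhibition above the mean inhibition of all tested compounds plus 3 SD, cut at about 28% in these data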
H69AR inhibit: proliferation blockers of H69AR lung cancer cells, primary screen, cell-based, human, 86K library; H69AR lung tumor viability, ATP luminescence, 72 h; stronger effect = lower value; viability, % at 10 µM; 85,000 tested, 6% active; AID 598, 2007;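 active = viability at or below 40%; inactive = viability above 40%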;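 note: multidrug resistant small cell line overexpressing MRP-1 efflux transporter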
Lung fibro prol: antiproliferative effect on LL 47 fibroblasts – human, LL 47 cells, CellTiter-Glo luminescence, primary screen; 85,000 tested, 1.1% active; viability, % at 10 µM; LL 47 human lung fibroblast viability, ATP luminescence; stronger effect = lower value; AID 719, 2007;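 active = viability at or below 50% in the single dose screen; inactive = viability above 50%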;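 note: compound exposure lasted 72 h before the ATP readout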
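Assay system: human lung fibroblast line LL 47, low passage. Input: 1,150 fibroblasts seeded per well. Times: overnight cell rest, 72 h compound treatment at 37 °C. Evaluation: % viability of median cell-only signal. Technique: luminescent ATP detection, CellTiter-Glo. Control set: cell-only wells, no compound.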
HUVEC inhibit: inhibitors of HUVEC proliferation, primary screen, cell-based, 384-well. CellTiter-Glo luminescence, 72 h; stronger effect = lower value. AID 648, 2007. viability, % at 10 µM (by protocol). 86,000 tested, 1.1% active;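 active = viability at or below 30%; inactive = viability above 30%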
Hits are given with their value; 0 = inactive; - = not tested or not shown.

SMILES	Jurkat tox 60K	H69AR inhibit	Lung fibro prol	HUVEC inhibit
N#Cc1ccc(C2=NC(C(F)(F)F)(C(F)(F)F)c3c(n(Cc4ccco4)c(=O)[nH]c3=O)N2)cc1	-	35	0	0
O=C(NCc1ccccc1)C(=O)NCC1COc2ccccc2O1 (centres undefined)	-	29	0	0
CCn1c2ccccc2c2cc(Nc3cc(C)nc4ncnn34)ccc21	99	31	45	30
N#Cc1ccc2ccn(CC(=O)NC3CCCCC3)c2c1	0	0	0	0
O=c1cc(-c2c(F)c(F)c(F)c(F)c2F)oc2c(F)c(F)c(F)c(F)c12	-	1.0	17	1.6
COc1ccc(OC)c(NC(=O)Cn2cc(C#N)c3cc(Br)ccc32)c1	0	0	0	0
c1ccc(-c2csc(N3CCOCC3)n2)cc1	-	0	0	0
Cc1cc(NC(=O)CSc2nnc(-c3ccc4c(c3)OCCO4)o2)no1	0	2.4	0	0
CC(C)(C)c1cc(NC(=O)CCSc2nnc3ccccn23)cc(C(C)(C)C)c1	-	0	46.2	0
COc1ccc(OC)c(C(=O)CSc2nnc(-c3cccnc3)n2C)c1	0	0	0	0
COC(=O)c1ccc(CNC(=O)COc2ccccc2Br)o1	0	0	0	0
C=CCn1c(SCc2nc3ccccc3c(=O)[nH]2)nnc1-c1cc2cc(Cl)ccc2o1	0	17	0	0
CCCCn1c(SCC(=O)Nc2ccc3c(c2)OCO3)nc2c1c(=O)n(C)c(=O)n2C	0	0	0	0
CC(C)C1N=C(c2ccc3c(c2)OCO3)CC(c2ccccc2O)N1 (centres undefined)	-	2.1	0	0
Cc1ccnc(SCCn2c(N3CC(C)CC(C)C3)nc3c2c(=O)n(C)c(=O)n3C)n1 (centres undefined)	0	0	0	0
Cc1scc(C(=O)N/N=C/c2ccco2)c1C	-	0	0	0
CN(C)CCCNC(CC(=O)Nc1ccc(Cl)cc1)C(=O)O (centres undefined)	0	0	0	0
Cc1cc(C(=O)OCC(=O)NCc2ccco2)c(C)n1-c1ccc(F)cc1	75	21	0	0
CNC(=O)CN(c1ccc(C(C)C)cc1)S(C)(=O)=O	-	0	0	0
CSc1nc2sc3c(c2c2nncn12)CCC3	-	0	0	0
Nc1nc(Cl)nc2c1ncn2[C@@H]1O[C@H](CO)[C@@H](O)[C@H]1O	-	18	0	0
CS(=O)(=O)c1ccc2nc(NC(=O)CCC(=O)c3cccs3)sc2c1	0	40	0	0
COc1ccc(C2CC(=O)c3cnc(N)nc3C2)c(OC)c1 (centres undefined)	0	0	0	0
O=C(C1CCCN(S(=O)(=O)Cc2ccccc2)C1)N1CCC(Cc2ccccc2)CC1 (centres undefined)	-	26	0	0
C=CCn1c(SCC(=O)Nc2nc(C)cs2)nnc1C(CO)NC(=O)c1ccccc1 (centres undefined)	0	0	0	0
SMILES	Jurkat tox 60K	H69AR inhibit	Lung fibro prol	HUVEC inhibit
CCCCC(CCC(=O)Nc1nccs1)C(=O)O (centres undefined)	-	0	0	0
CCc1ccc2[nH]c(=O)c(CN(Cc3ccccc3)C(=O)Nc3ccccc3OC)cc2c1	-	39	49	0
Cc1noc(C)c1C(=O)N1CCN(C(=O)c2sc3cc(Cl)ccc3c2Cl)CC1	0	0	0	0
COc1cccc(CNC(=O)c2cc3c(C)nc4ccccc4c3o2)c1	-	0	0	0
Cc1cccc(C)c1OCC(=O)N=Nc1c(O)[nH]c2ccc(Br)cc12	-	1.9	0	17.5
O=c1c2cc(F)ccc2[nH]c(=S)n1CCCN1CCOCC1	-	0	0	0
COc1ccc(OC)c(/C(O)=C/C(=O)C(=O)Nc2cc(C)cc(C)c2)c1	-	17	0	0
Cc1nn(-c2ccccn2)c2nc(-c3cccs3)cc(C(=O)NCc3ccco3)c12	-	16	0	0
COC(=O)Cc1cc(=O)n2[nH]c(C(F)(F)F)nc2n1	-	0	0	0
Cc1cccc(OCc2n[nH]c(=S)n2C2CCCCC2)c1	-	22	0	0
CCCS(=O)(=O)c1nnnn1-c1cccc(OC)c1	101.3	1.1	11.9	0
Cn1nnnc1SCC(=O)Nc1c(Cl)cccc1Cl	0	0	0	0
CC12CC(c3ccccc3O1)C(C(=O)NCc1ccccc1)C(=O)N2 (centres undefined)	0	0	0	0
